The target of data set [1] is T1, Potassium voltage-gated channel subfamily KQT member 2 (Homo sapiens, UniProt O43526). Briefly: Activation of human Kv7.2 expressed in CHO cells assessed as increase in current amplitude at 10 uM measured at holding potential of -40 mV by whole cell patch clamp electrophysiology assay relative to control. It counts as cell-based. In a few lines: (§1)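 CHO cells transiently co-transfected (Lipofectamine 2000, 4 μg total cDNA, EGFP marker) with human channel cDNA in pcDNA3.1, recorded 24 h later. Whole-cell patch clamp at 20–22°C, 3–5 MΩ pipettes, perfused extracellular solution pH 7.4. Held at −80 mV; 3-s ramps −80 to +20 mV ± 10 μM drug. Current at −40 mV with vs without drug expressed as ratio; ≥3 cells from ≥2 transfections, mean ± SEM.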

Data set [2] has as its target CYP450 (phase 1 metabolism) (Homo sapiens, UniProt P04798+P05177+P05181+P08684+P10632+P10635+P11509+P11712+P13584+P20813+P20815+P20853+P24462+P24903+P33260+P33261+P51589+P78329+P98187+Q02928+Q08477+Q16678+Q16696+Q5TCH4+Q6VVX0+Q7Z449+Q8TAV3+Q96SQ9+Q9HB55). Briefly: Drug metabolism in human liver S9 fractions assessed as CYP450-mediated phase 1 metabolism at 1 mM preincubated for 5 mins followed by NADPH addition and measured after 60 mins by RP-UHPLC-DAD analysis relative to control. It counts as ADME, subcellular. The note with it: read-out: Drug metabolism. In short, it runs like this: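 Drug (1 mM stock, 2 μL) incubated with pooled human liver S9 fraction in 100 mM phosphate buffer pH 7.4. After 5 min preincubation, NADPH added and mixture kept 60 min at 37°C. Stopped with ice-cold methanol, centrifuged, supernatant analysed by RP-UHPLC-DAD. % turnover = 100 − (60 min/0 min concentration × 100). Controls: no-NADPH, and testosterone, 7-hydroxycoumarin, p-aminobenzoic acid.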

Data set [3] can be described thus: Photostability of compound in pH 7.4 buffer assessed as compound degradation at 100 ug/ml incubated for 6 hrs under natural solar light-irradiation by HPLC analysis relative to control. In a few lines: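 DMSO solutions diluted in pH 7.4 buffer, held in 1 cm quartz cells and exposed to natural daylight. Light-shielded controls kept at 37°C in foil. Aliquots drawn at set intervals and parent compound loss measured by UHPLC: C18 column, 0.1% TFA water/acetonitrile gradient, 45°C, detection at 254 nm.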

For data set [4], the system named is Potassium voltage-gated channel subfamily KQT member 2 (Homo sapiens), O43526 [W236L]. The data set can be described thus: Activation of human Kv7.2 W236L mutant expressed in CHO cells assessed as channel current amplitude at 10 uM measured at holding potential of -40 mV by whole cell patch clamp electrophysiology assay. In kind it is cell-based. In short, it runs like this:
as §1
In general terms: Patch clamp records ionic current or voltage across a cell membrane.

For data set [5], the target named is T1, Potassium voltage-gated channel subfamily KQT member 2. Briefly: Activation of human Kv7.2 expressed in CHO cells assessed as delta V at 10 uM by whole cell patch clamp electrophysiology assay. In kind it is cell-based. In a few lines: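 Human Kv7.2 transiently expressed in CHO cells; whole-cell recordings at room temperature (20–22°C), pH 7.4 extracellular solution. 3-s ramps from −80 to +20 mV with 0.01–10 μM drug. ΔV taken as shift of the potential where current reaches 20% of peak, drug vs control, plotted against log concentration. Four-parameter logistic fit gives EC50; mean ± SD of ≥3 experiments.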

The target of data set [6] is T2, Potassium voltage-gated channel subfamily KQT member 3 (Homo sapiens) (UniProt O43525).
T2 sequence (whole entry): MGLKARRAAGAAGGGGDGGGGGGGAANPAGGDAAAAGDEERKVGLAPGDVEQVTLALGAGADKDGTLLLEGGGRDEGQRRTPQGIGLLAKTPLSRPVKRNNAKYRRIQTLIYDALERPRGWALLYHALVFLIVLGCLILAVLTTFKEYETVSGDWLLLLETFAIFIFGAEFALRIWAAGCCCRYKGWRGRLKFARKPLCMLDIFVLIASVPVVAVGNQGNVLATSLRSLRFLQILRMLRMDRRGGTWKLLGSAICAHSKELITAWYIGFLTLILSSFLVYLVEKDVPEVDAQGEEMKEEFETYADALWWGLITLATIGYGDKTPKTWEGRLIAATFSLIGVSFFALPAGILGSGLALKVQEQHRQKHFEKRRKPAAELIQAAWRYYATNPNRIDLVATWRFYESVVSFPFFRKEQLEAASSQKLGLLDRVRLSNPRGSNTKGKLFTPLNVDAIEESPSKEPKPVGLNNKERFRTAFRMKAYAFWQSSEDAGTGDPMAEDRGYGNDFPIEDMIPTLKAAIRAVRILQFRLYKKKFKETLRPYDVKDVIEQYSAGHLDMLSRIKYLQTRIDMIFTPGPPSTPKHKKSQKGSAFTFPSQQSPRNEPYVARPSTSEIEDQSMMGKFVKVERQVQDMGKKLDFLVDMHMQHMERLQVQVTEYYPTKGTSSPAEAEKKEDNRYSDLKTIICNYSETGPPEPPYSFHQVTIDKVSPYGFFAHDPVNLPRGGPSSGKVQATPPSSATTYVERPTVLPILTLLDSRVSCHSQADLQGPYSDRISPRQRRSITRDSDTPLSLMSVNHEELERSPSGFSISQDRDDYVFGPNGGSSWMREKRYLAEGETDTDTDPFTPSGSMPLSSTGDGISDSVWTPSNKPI
Briefly: Activation of human Kv7.3 expressed in CHO cells assessed as delta V at 30 uM by whole cell patch clamp electrophysiology assay. It counts as cell-based.

For data set [7], the target named is T3, Potassium voltage-gated channel subfamily KQT member 4 (Homo sapiens, UniProt P56696).
T3 sequence (P56696 whole entry): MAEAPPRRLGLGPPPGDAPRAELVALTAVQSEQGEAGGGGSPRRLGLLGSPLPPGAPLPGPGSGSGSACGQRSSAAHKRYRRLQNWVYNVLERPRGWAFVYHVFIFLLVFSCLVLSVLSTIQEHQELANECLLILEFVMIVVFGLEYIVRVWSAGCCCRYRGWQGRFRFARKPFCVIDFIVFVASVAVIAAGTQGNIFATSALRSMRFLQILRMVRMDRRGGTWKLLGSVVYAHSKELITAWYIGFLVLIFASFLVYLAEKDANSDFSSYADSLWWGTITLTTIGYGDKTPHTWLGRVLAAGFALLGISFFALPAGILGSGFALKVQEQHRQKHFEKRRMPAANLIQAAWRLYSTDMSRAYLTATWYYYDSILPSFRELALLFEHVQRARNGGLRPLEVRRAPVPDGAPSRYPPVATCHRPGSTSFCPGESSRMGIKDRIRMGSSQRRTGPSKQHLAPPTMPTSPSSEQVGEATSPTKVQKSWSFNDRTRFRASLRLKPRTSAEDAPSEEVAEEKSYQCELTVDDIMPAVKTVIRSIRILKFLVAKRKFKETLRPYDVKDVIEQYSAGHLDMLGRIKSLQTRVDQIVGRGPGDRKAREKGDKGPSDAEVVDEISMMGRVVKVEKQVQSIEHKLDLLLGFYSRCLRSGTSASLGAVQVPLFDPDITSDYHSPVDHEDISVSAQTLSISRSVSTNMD
Briefly: Activation of human Kv7.4 expressed in CHO cells assessed as delta V at 10 uM by whole cell patch clamp electrophysiology assay. It counts as cell-based.

Calls of active or inactive are those of the source. The rule behind the calls is not given here.

T1 sequence (O43526 whole entry, the tested form may be a part): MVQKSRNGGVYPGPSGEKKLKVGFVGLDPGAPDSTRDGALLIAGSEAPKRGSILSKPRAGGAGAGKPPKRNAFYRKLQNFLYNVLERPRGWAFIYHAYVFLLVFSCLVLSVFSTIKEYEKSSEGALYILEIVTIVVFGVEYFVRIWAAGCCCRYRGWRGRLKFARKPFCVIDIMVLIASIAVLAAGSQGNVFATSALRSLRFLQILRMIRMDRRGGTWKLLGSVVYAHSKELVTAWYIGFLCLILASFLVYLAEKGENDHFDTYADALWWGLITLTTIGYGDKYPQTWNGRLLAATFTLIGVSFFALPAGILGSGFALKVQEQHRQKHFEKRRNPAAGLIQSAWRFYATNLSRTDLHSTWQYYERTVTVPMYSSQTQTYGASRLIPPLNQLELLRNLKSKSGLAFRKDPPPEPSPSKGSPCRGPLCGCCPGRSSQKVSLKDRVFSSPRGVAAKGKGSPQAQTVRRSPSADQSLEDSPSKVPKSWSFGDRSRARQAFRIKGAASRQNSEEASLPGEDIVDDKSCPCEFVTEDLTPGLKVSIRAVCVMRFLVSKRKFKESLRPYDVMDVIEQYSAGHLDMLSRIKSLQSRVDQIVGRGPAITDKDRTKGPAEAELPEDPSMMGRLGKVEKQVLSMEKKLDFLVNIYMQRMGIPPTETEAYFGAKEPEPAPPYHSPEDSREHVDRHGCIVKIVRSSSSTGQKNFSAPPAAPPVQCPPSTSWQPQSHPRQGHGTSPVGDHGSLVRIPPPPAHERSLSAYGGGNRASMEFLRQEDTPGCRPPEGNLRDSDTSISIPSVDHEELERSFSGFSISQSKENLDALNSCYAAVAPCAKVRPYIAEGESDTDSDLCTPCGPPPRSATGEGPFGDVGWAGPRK
Potassium voltage-gated channel subfamily KQT member 2 (Homo sapiens), O43526 [W236L], sequence (O43526 whole entry W236L): as the sequence (O43526 whole entry, the tested form may be a part) above, with W236L counted along it

As to `CCOC(=O)Nc1ccc(NCc2ccc(F)cc2)cc1N` [EZOGABINE], the Ratio in data set [1] is 6. Also, in data set [2], the metabolised at 1 h, 1000 µM came out at 3.11%. Besides, the Drug degradation in data set [3] lay in the range of 43.5 to 47.3%. Moreover, in data set [4], the result was inactive. The Activity in data set [5] was -25.4 mV; in data set [6] it was -39.9 mV; in data set [7], -15.19 mV.

As for `CC(C)(C)CC(=O)Nc1ccc2c(ccn2Cc2ccc(C(F)(F)F)cc2)c1`, the result in data set [1] was Active. For the same compound, the metabolised at 1 h, 1000 µM in data set [2] was 17.3%. In data set [3], the Drug degradation was found to be 8.45%. Further, the outcome in data set [4] was inactive. The Activity in data set [5] is -30 mV; in data set [6], -21.4 mV; in data set [7] it was -24.43 mV.

As to `CCCCCCC(=O)Nc1ccc2c(ccn2Cc2ccc(C(F)(F)F)cc2)c1`, in data set [1], the result was Active. Further, the metabolised at 1 h, 1000 µM in data set [2] stood at 48.7%. The Drug degradation in data set [3] was found to be 9.15%. In addition, in data set [4], the outcome was inactive. The Activity in data set [5] was -29.5 mV; in data set [6] it was -26.2 mV; in data set [7], -32.85 mV.

(Values after ChEMBL document CHEMBL4402547, “Synthesis and Pharmacological Characterization of Conformationally Restricted Retigabine Analogues as Novel Neuronal Kv7 Channel Activators” (J Med Chem, 2020).)
